Here are results for 6 compounds from ChEMBL document CHEMBL4725317 (Bioorg Med Chem Lett, 2020).

A word on the AUC(0-inf): it is total exposure, with the tail of the curve extrapolated. The term bioavailability denotes the share of a dose that reaches the circulation, judged against a reference dose that is usually intravenous. One may read the Tmax as the time at which the peak concentration occurs. A word on the half-life: it is the time in which the quantity being followed falls by half. The term Cmax denotes the peak of the concentration-time curve.

Test system in the first series: not listed separately
In words: Stability of compound in mouse liver microsomes assessed as parent compound remaining at 1 uM measured at 10 mins in presence of NADPH. Format: ADME, Microsome. To be noted: read-out: Stabilty. In a few lines:
(§1)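 Test compound at 1 μM with human, mouse or rat liver microsomes (0.5 mg/ml protein) plus NADPH cofactor; final solvents 0.01% DMSO, 0.05% acetonitrile; percent parent remaining at 10 min. Verapamil, cerivastatin and warfarin as positive controls. SD given when multiple batches were tested.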
(In general: Liver microsomes are vesicles of endoplasmic reticulum, rich in cytochrome P450 enzymes.)
As to `COc1cc(O)c([C@@H]2O[C@H](CO)C(F)(F)[C@H](O)[C@H]2O)cc1Cc1ccc2c(c1)OCCO2`, the remaining at 10 min, 1 µM was determined as 97%.
Same read-out and setting: to `OC[C@H]1O[C@@H](c2cc(Cc3cc4ccccc4s3)c(Cl)cc2O)[C@H](O)[C@@H](O)C1(F)F` belongs 106%; to `OC[C@H]1O[C@@H](c2cc(Cc3ccc4c(c3)OCCO4)c(Cl)cc2O)[C@H](O)[C@@H](O)C1(F)F`, 74%.
Same read-out and setting: to `C[C@]1(F)[C@H](O)[C@@H](O)[C@H](c2cc(Cc3ccc4c(c3)OCCO4)c(Cl)cc2O)O[C@@H]1CO` belongs 96%.
Consider `COc1cc(Cl)c(Cc2cc3ccccc3s2)cc1[C@@H]1O[C@H](CO)C(F)(F)[C@H](O)[C@H]1O`, for which the remaining at 10 min, 1 µM came to 37%.
On to `COc1cc(O)c([C@@H]2O[C@H](CO)C(F)(F)[C@H](O)[C@H]2O)cc1Cc1cc2ccccc2s1`, for which the remaining at 10 min, 1 µM is 111%.

Test system in the next series: not listed separately
In words: AUC (0 to infinity) in Sprague-Dawley rat at 2 mg/kg, iv or 10 mg/kg, po. The series is classed as ADME, organism-based. The arrangement: dose 10 mg/kg. To be noted: in vivo. In a few lines:
(§2)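 Male Sprague Dawley rats dosed 2 mg/kg IV (vehicle 20% HPbCD) or 10 mg/kg PO (vehicle 0.5% Methocel); pharmacokinetic parameters derived from plasma exposure.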
Turning to `OC[C@H]1O[C@@H](c2cc(Cc3cc4ccccc4s3)c(Cl)cc2O)[C@H](O)[C@@H](O)C1(F)F`, the total exposure AUC(0-inf) was 18600 ng·h/mL.

Test system in the next series: not listed separately
In words: Oral bioavailability in Sprague-Dawley rat at 10 mg/kg. Format: ADME, organism-based. To be noted: in vivo. In outline:
as §2
In the case of `OC[C@H]1O[C@@H](c2cc(Cc3cc4ccccc4s3)c(Cl)cc2O)[C@H](O)[C@@H](O)C1(F)F`, the bioavailability came to 46.8%.

Test system in a further series: not listed separately
In words: Stability of compound in human liver microsomes assessed as parent compound remaining at 1 uM measured at 10 mins in presence of NADPH. Format: ADME, Microsome. Conditions: liver microsomes, read-out: Stabilty. In outline: as §1
Consider `COc1cc(O)c([C@@H]2O[C@H](CO)C(F)(F)[C@H](O)[C@H]2O)cc1Cc1ccc2c(c1)OCCO2`, for which the remaining at 10 min, 1 µM is 99%.
Same read-out and setting: to `OC[C@H]1O[C@@H](c2cc(Cc3ccc4c(c3)OCCO4)c(Cl)cc2O)[C@H](O)[C@@H](O)C1(F)F` belongs 96%; to `C[C@]1(F)[C@H](O)[C@@H](O)[C@H](c2cc(Cc3ccc4c(c3)OCCO4)c(Cl)cc2O)O[C@@H]1CO`, 74%.
The same measure, in the same setting: to `COc1cc(Cl)c(Cc2cc3ccccc3s2)cc1[C@@H]1O[C@H](CO)C(F)(F)[C@H](O)[C@H]1O` belongs 65%.
The same measure, in the same setting: in the case of `COc1cc(O)c([C@@H]2O[C@H](CO)C(F)(F)[C@H](O)[C@H]2O)cc1Cc1cc2ccccc2s1` it was 103%.

The series is the same for the next values; noted with them: microsomes, 10 min, 1 µM.
With `OC[C@H]1O[C@@H](c2cc(Cc3cc4ccccc4s3)c(Cl)cc2O)[C@H](O)[C@@H](O)C1(F)F`, the Stabilty was found to be 120%.

Test system in another series: not listed separately
In words: Half life in human liver microsomes at 1 uM measured at 10 mins in presence of NADPH. Format: ADME, Microsome.
Details: not given
On to `OC[C@H]1O[C@@H](c2cc(Cc3cc4ccccc4s3)c(Cl)cc2O)[C@H](O)[C@@H](O)C1(F)F`, for which the t1/2 was > 3 h.

Test system in another series: not listed separately
In words: In vivo inhibition of SGLT1 in overnight fasted Sprague-Dawley rat assessed as amount of urinary glucose excretion assessed per 4 hrs at 1 mg/kg, po. The series is classed as functional.
Details: not given
In outline:
(§3)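 Overnight-fasted SD rats dosed orally at 1 or 10 mg/kg in 0.5% Methocel (vehicle controls) 60 min before oral glucose challenge. […] N=8 per group; mean ± SEM; one-way ANOVA-Dunnett.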
Consider `OC[C@H]1O[C@@H](c2cc(Cc3cc4ccccc4s3)c(Cl)cc2O)[C@H](O)[C@@H](O)C1(F)F`, for which the Activity is on record as 0.001 g.

Test system in the next series: not listed separately
In words: Tmax in Sprague-Dawley rat at 2 mg/kg, iv or 10 mg/kg, po. Format: ADME, organism-based. Conditions: in vivo. In outline:
as §2
On to `OC[C@H]1O[C@@H](c2cc(Cc3cc4ccccc4s3)c(Cl)cc2O)[C@H](O)[C@@H](O)C1(F)F`, for which the Tmax came out at 0.31 h.

Test system in another series: not listed separately
In words: Half life in Sprague-Dawley rat at 2 mg/kg, iv. The series is classed as ADME, organism-based. To be noted: in vivo. In outline:
as §2
For the compound `OC[C@H]1O[C@@H](c2cc(Cc3cc4ccccc4s3)c(Cl)cc2O)[C@H](O)[C@@H](O)C1(F)F`, the half-life is 3.71 h.

The test system of the next series is Rattus norvegicus. In words: Hypoglycemic activity in overnight fasted Sprague-Dawley rat assessed as percent reduction in blood glucose AUC at 10 mg/kg, po measured after 4 hrs post glucose challenge by OGTT relative to control. The series is classed as functional. Also noted: scale not given: the % may be the effect or the level left.
Details: not given
In a few lines:
as §3
With `OC[C@H]1O[C@@H](c2cc(Cc3cc4ccccc4s3)c(Cl)cc2O)[C@H](O)[C@@H](O)C1(F)F`, the Activity is 41.4%.

Test system in another series: not listed separately
In words: Stability of compound in rat liver microsomes assessed as parent compound remaining at 1 uM measured at 10 mins in presence of NADPH. Format: ADME, Microsome. Conditions: liver microsomes, read-out: Stabilty. In outline:
as §1
Take `COc1cc(O)c([C@@H]2O[C@H](CO)C(F)(F)[C@H](O)[C@H]2O)cc1Cc1ccc2c(c1)OCCO2`: the remaining at 10 min, 1 µM worked out at 26%.
Same read-out and setting: in the case of `OC[C@H]1O[C@@H](c2cc(Cc3cc4ccccc4s3)c(Cl)cc2O)[C@H](O)[C@@H](O)C1(F)F` it was 94%; in that of `OC[C@H]1O[C@@H](c2cc(Cc3ccc4c(c3)OCCO4)c(Cl)cc2O)[C@H](O)[C@@H](O)C1(F)F`, 18%; in that of `C[C@]1(F)[C@H](O)[C@@H](O)[C@H](c2cc(Cc3ccc4c(c3)OCCO4)c(Cl)cc2O)O[C@@H]1CO`, 56%.
Still for that read-out and setting: to `COc1cc(O)c([C@@H]2O[C@H](CO)C(F)(F)[C@H](O)[C@H]2O)cc1Cc1cc2ccccc2s1` belongs 98%.

Still in this series, the particulars now being: microsomes, 10 min, 1 µM.
`COc1cc(Cl)c(Cc2cc3ccccc3s2)cc1[C@@H]1O[C@H](CO)C(F)(F)[C@H](O)[C@H]1O`: the Stabilty came out at 123%.

Test system in a further series: not listed separately
In words: Clearance in Sprague-Dawley rat at 2 mg/kg, iv or 10 mg/kg, po. The series is classed as ADME, organism-based. Conditions: in vivo. In outline: as §2
Compound `OC[C@H]1O[C@@H](c2cc(Cc3cc4ccccc4s3)c(Cl)cc2O)[C@H](O)[C@@H](O)C1(F)F` had a clearance of 3.92 mL/min/kg.

Test system in another series: not listed separately
In words: Cmax in Sprague-Dawley rat at 2 mg/kg, iv or 10 mg/kg, po. The series is classed as ADME, organism-based. Also noted: dose 10 mg/kg. To be noted: in vivo. In a few lines: as §2
Compound `OC[C@H]1O[C@@H](c2cc(Cc3cc4ccccc4s3)c(Cl)cc2O)[C@H](O)[C@@H](O)C1(F)F` registered a Cmax of 5240 ng/mL.

Test system in another series: not listed separately
In words: In vivo inhibition of SGLT2 in overnight fasted Sprague-Dawley rat assessed as amount of urinary glucose excretion assessed per 4 hrs at 10 mg/kg, po. The series is classed as functional.
Details: not given
In outline: as §3
Take `OC[C@H]1O[C@@H](c2cc(Cc3cc4ccccc4s3)c(Cl)cc2O)[C@H](O)[C@@H](O)C1(F)F`: the Activity amounted to 0.005 g.

Test system in the next series: not listed separately
In words: Volume of distribution at steady state in Sprague-Dawley rat at 2 mg/kg, iv or 10 mg/kg, po. Format: ADME, organism-based. To be noted: in vivo, read-out: Vdss. In outline: as §2
Consider `OC[C@H]1O[C@@H](c2cc(Cc3cc4ccccc4s3)c(Cl)cc2O)[C@H](O)[C@@H](O)C1(F)F`, for which the Vd stood at 0.91 L/kg.

The next series has as its system Rattus norvegicus. In words: Hypoglycemic activity in overnight fasted Sprague-Dawley rat assessed as percent reduction in blood glucose AUC at 1 mg/kg, po measured after 4 hrs post glucose challenge by OGTT relative to control. The arrangement: scale not given: the % may be the effect or the level left. Format: functional.
Details: not given
In outline:
as §3
Take `OC[C@H]1O[C@@H](c2cc(Cc3cc4ccccc4s3)c(Cl)cc2O)[C@H](O)[C@@H](O)C1(F)F`: the Activity came to 16%.
